Screens as filed in PubChem BioAssay.
Exocytosis inh – blocks lytic granule exocytosis. hit rate 0.66% among 360,000. TALL-104 LAMP-1 surface exposure, flow cytometry; cells stimulated with thapsigargin and PMA. inhibition, % at 10 µM;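 active means inhibition above about 55%, limit read from the data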
ABCB6 inh 2 – human ABCB6 transporter inhibition. Q9NP58. K562-ABCB6 porphyrin accumulation, flow cytometry, 1 h; hits give low values. fluorescence ratio to DMSO, % at 10 µM. hit rate 0.19% among 360,000. AID 602162;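 active means fluorescence ratio to DMSO below 75%, the collection mean minus 3 SD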;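 further: signal is porphyrin accumulated inside mitochondria; 100% equals median channel fluorescence of DMSO control wells; lower ratio means ABCB6 inhibition with less porphyrin fluorescence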
Target sequence (Q9NP58 whole entry, looked up): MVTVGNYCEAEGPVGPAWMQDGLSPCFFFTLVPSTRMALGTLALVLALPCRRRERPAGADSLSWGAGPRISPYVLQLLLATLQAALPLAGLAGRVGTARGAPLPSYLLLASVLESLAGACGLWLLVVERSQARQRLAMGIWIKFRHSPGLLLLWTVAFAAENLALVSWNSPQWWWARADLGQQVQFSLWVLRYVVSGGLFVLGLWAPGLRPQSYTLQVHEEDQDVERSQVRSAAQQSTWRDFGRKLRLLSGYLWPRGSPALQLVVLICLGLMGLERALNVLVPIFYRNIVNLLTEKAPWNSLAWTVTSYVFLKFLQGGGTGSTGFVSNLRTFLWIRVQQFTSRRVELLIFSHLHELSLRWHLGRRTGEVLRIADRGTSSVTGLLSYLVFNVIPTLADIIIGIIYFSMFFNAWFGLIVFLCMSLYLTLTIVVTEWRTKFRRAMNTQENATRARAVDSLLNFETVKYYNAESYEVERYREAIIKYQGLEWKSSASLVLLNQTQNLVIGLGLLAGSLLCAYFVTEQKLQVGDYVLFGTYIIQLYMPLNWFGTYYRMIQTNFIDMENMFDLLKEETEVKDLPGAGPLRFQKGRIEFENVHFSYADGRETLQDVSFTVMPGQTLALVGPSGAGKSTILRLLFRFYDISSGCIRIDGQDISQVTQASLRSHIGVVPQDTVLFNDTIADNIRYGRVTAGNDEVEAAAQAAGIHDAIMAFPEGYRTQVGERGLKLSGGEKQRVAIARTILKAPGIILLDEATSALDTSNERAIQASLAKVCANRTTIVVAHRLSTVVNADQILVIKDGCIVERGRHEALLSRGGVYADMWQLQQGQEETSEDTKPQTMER
DAGLB inhibitor – diacylglycerol lipase beta (human) inhibition; inhibition, % at 5.17 µM; Q8NCG7; HEK293T DAGLB membrane lysate, EnzChek fluorogenic substrate; hit rate 0.059% among 340,000; in the data active means inhibition above about 34%;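 further: 0% = enzyme with vehicle and 100% = wells lacking enzyme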
FGF22 binding – binders of recombinant human FGF22 by thermal shift; Q9HCT0; AID 651658; activity (Tm shift, normalised), % at 9.99 µM; SYPRO orange fluorescence; percent of sucrose octasulfate shift, DMSO zero; hit rate 1.5% among 340,000;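 active means mean Tm shift, scaled 0 neutral to 100 positive control, at about 1.3% or above, every replicate too, limit read from the data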
VLA-4 inh – inhibition in a human VLA-4 binding assay; inhibition, % (about 7 µM as worked out from the volumes in the protocol); AID 2557; hit rate 0.2% among 330,000; VLA-4 expressing cells, ligand binding flow cytometry; P13612; in the data active means inhibition above about 50%
MT1-MMP act inh – blocks activation of human MT1-MMP. P50281. HT1080 RFP-PRO-GFP cells, GFP/RFP ratio fluorescence, overnight; percent of plate control window, DMSO zero. GFP/RFP ratio change, % at 20 µM. hit rate 0.061% among 360,000. AID 651647;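 active means GFP/RFP ratio change of at least 30% with cell ATP level not reduced by more than half and red fluorescence within 50% of control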
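Compound: 20 µM single dose, 1% DMSO / System: HT1080 RFP-PRO-GFP cells / Controls: DMSO and RFP-L50D-GFP cell wells / Read-out basis: GFP/RFP fluorescence ratio / Schedule: overnight compound exposure at 37 °C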
Starred values were filed as active, the others as inactive; ! = not active in a repeat. In the library only some 2% were active in any assay of this set; here they are far more common.

`CC(=O)NC(c1cccs1)c1cc(F)c2cccnc2c1O` (centres undefined) gave Exocytosis inh -10, ABCB6 inh 2 102, DAGLB inhibitor 2, FGF22 binding 43*, VLA-4 inh 6 and MT1-MMP act inh 3.
`O=C(c1cccs1)N1CCCC(c2nc3c(nnn3Cc3cccc(Cl)c3)c(=O)[nH]2)C1` (centres undefined) gave Exocytosis inh 7, ABCB6 inh 2 95, DAGLB inhibitor 3, FGF22 binding 0, VLA-4 inh -2 and MT1-MMP act inh 0.
`CN1CCN(C(=O)C[C@H]2CC[C@H]3[C@@H](COC[C@@H](O)CN3S(=O)(=O)c3cccc(F)c3)O2)CC1` gave FGF22 binding 0.
For COc1ccc2c3c(n(C)c2c1)[C@@H](CO)N(Cc1ccncc1)CC31CN(C(=O)C2CCCC2)C1 the results were FGF22 binding 0.
`O=C(CSc1ccc(F)cc1)N1CCN(S(=O)(=O)c2ccccc2)CC1` gave Exocytosis inh -6, ABCB6 inh 2 91, DAGLB inhibitor -1, FGF22 binding 44*, VLA-4 inh 2 and MT1-MMP act inh -1.
C[C@@H]1CN([C@@H](C)CO)C(=O)c2cc(NS(=O)(=O)c3ccc(Cl)cc3)ccc2O[C@H]1CN(C)S(=O)(=O)c1ccc(F)cc1 was read as FGF22 binding 0.
Screening Cc1ccccc1C(=O)OCC(=O)NCc1ccco1 returned Exocytosis inh 62*, ABCB6 inh 2 96, DAGLB inhibitor -1, FGF22 binding 0, VLA-4 inh 6 and MT1-MMP act inh 1.
Screening C[C@@H]1CN([C@H](C)CO)C(=O)c2cccc(NC(=O)c3ccc(-c4nccs4)cc3)c2O[C@@H]1CN(C)C(=O)Nc1ccccc1 returned FGF22 binding 3.2*.
Screening COc1cccc(C2=NNC(=NCc3ccccc3)SC2)c1 returned Exocytosis inh -2, ABCB6 inh 2 100, DAGLB inhibitor -2, FGF22 binding 0, VLA-4 inh 8 and MT1-MMP act inh 2.
For CN(Cc1ccc(Br)cc1)C(=O)CCN1C(=O)c2cccc([N+](=O)[O-])c2C1=O the results were Exocytosis inh 0, ABCB6 inh 2 96, DAGLB inhibitor -2, FGF22 binding 0, VLA-4 inh 2 and MT1-MMP act inh -1.
`O=C(c1nn(-c2ccccc2)c(=O)c2ccccc12)N1CCN(c2ccccn2)CC1` gave Exocytosis inh 2, ABCB6 inh 2 104, DAGLB inhibitor -5, VLA-4 inh 11 and MT1-MMP act inh 2.
For O=C(O)C1CN(c2ncccc2[N+](=O)[O-])C1 the results were Exocytosis inh 0, ABCB6 inh 2 101, DAGLB inhibitor -3, FGF22 binding 43*, VLA-4 inh -7 and MT1-MMP act inh 0.
`COc1ccc2c(c1)C(C)=CC(C)(C)N2S(=O)(=O)c1ccc(NC(C)=O)cc1` gave Exocytosis inh 52, ABCB6 inh 2 104, DAGLB inhibitor -3, FGF22 binding 0, VLA-4 inh 19 and MT1-MMP act inh 11.
Cc1cc(C)c2c(=O)n(CC(=O)Nc3cccc(Cl)c3C)sc2n1 was read as Exocytosis inh 65*, ABCB6 inh 2 91, DAGLB inhibitor -2, FGF22 binding 0, VLA-4 inh 6 and MT1-MMP act inh -2.
Cc1noc(C)c1S(=O)(=O)Nc1cccc2c1O[C@H](CN(C)S(C)(=O)=O)[C@H](C)CN([C@H](C)CO)C2=O was read as FGF22 binding 0.
`CCCNC(=O)C[C@H]1C[C@H]2c3cc(NC(=O)CC4CC4)ccc3O[C@H]2[C@H](CO)O1` gave FGF22 binding 0.
`COc1ccc(Nc2nc(N)nc(CCl)n2)cc1` gave Exocytosis inh 57*, ABCB6 inh 2 104, DAGLB inhibitor 1, FGF22 binding 0, VLA-4 inh 5 and MT1-MMP act inh -3.
CO[C@H]1CN(C)C(=O)c2cc(NC(=O)Nc3ccccc3)ccc2OC[C@H](C)N(C(=O)CC2CC2)C[C@H]1C was read as FGF22 binding 0.
For O=S(=O)(Nc1cccc(S(=O)(=O)N2CCOCC2)c1)c1ccc(Cl)s1 the results were Exocytosis inh 3, ABCB6 inh 2 93, DAGLB inhibitor 0, FGF22 binding 43*, VLA-4 inh 5 and MT1-MMP act inh 7.
Screening COc1ccc(Cc2nnc(NC(=O)C3CCCO3)s2)cc1 (centres undefined) returned Exocytosis inh 2, ABCB6 inh 2 96, DAGLB inhibitor 1, VLA-4 inh -8 and MT1-MMP act inh -1.
Screening O=C(N[C@@H]1CC[C@H](CCn2cc(-c3ccccc3)nn2)O[C@@H]1CO)c1cnccn1 returned FGF22 binding 0.
Screening OC(COC(c1ccccc1)c1ccccc1)CN1CCCCC1 (centres undefined) returned Exocytosis inh -3, ABCB6 inh 2 91, DAGLB inhibitor 5, VLA-4 inh 5 and MT1-MMP act inh 1.
`CCOC(=O)C1CCN(C(=O)c2ccc3c(=O)n4nc(Nc5ccccc5OC)sc4nc3c2)CC1` gave Exocytosis inh 0, ABCB6 inh 2 96, DAGLB inhibitor 0, FGF22 binding 2.4* and MT1-MMP act inh -1.
Screening CNC(=S)NCCc1ccc(OC)cc1 returned Exocytosis inh -2, ABCB6 inh 2 102, DAGLB inhibitor -1, FGF22 binding 43*, VLA-4 inh 2 and MT1-MMP act inh 2.
For C[C@H](CO)N1C[C@H](C)[C@H](CN(C)C(=O)Nc2cc(F)ccc2F)Oc2cc(/C=C/c3ccccc3)ccc2S1(=O)=O the results were FGF22 binding 2.0*.
COCCn1c(SCC(=O)Nc2ccc(F)cc2)nc2c([nH]c3ccccc32)c1=O was read as Exocytosis inh 20, ABCB6 inh 2 106, DAGLB inhibitor 8, FGF22 binding 0, VLA-4 inh 8 and MT1-MMP act inh 3.
CC(C)CNC(=O)CN1C(=O)NC(Cc2c[nH]c3ccccc23)C1=O (centres undefined) was read as Exocytosis inh -2, ABCB6 inh 2 99, DAGLB inhibitor -2, FGF22 binding 43*, VLA-4 inh 36 and MT1-MMP act inh 3.
Screening C[C@H]1CN([C@@H](C)CO)C(=O)c2cc(NC(=O)Nc3ccc(C(F)(F)F)cc3)ccc2O[C@@H]1CN(C)Cc1ccccc1 returned FGF22 binding 27*.
Screening COc1ccc(CN(Cc2nc3ccccc3c(=O)[nH]2)C(=O)NC2CCCCC2)cc1 returned Exocytosis inh -1, ABCB6 inh 2 96, DAGLB inhibitor -1, VLA-4 inh 2 and MT1-MMP act inh -4.
For COc1cccc(S(=O)(=O)Nc2ccc3c(c2)[C@@H]2C[C@H](CC(=O)NCc4ccc(Cl)cc4)O[C@@H](CO)[C@@H]2O3)c1 the results were FGF22 binding -1.
